Measurements taken from PubChem BioAssay AID588761 (Johns Hopkins Ion Channel Center, 2011).
Activity calls are given as the source filed them.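 How the source made its calls: active means peak block of the KCNQ2 potassium channel above 30% at any tested dose, with a fitted dose response curve; inactive means no channel block at any dose, or no curve.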

The compounds below were run against Potassium voltage-gated channel subfamily KQT member 2 (Rattus norvegicus) (UniProt O88943) (assay: rat KCNQ2 channel inhibition, SAR follow-up, selectivity assay for KCNK9 inhibitor project, cell-based, FluxOR thallium flux, CRC (AID 588761)). Settings: KCNQ2-expressing cells; series mostly up to 30 µM.
Summary of the method: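 Assay system: KCNQ2-expressing CHO cells; Reagent: Thallium/potassium stimulus, 5x stock with 7 mM Tl2SO4 and 25 mM K2SO4; Compound dosing: concentration-response series; Times: dye 90 min RT, compound 20 min RT; Detection: FluxOR thallium-flux fluorescence, kinetic imaging; Controls: XE-991 as KCNQ2 inhibitor control.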

Sequence of Potassium voltage-gated channel subfamily KQT member 2 (Rattus norvegicus) (O88943 whole entry, looked up): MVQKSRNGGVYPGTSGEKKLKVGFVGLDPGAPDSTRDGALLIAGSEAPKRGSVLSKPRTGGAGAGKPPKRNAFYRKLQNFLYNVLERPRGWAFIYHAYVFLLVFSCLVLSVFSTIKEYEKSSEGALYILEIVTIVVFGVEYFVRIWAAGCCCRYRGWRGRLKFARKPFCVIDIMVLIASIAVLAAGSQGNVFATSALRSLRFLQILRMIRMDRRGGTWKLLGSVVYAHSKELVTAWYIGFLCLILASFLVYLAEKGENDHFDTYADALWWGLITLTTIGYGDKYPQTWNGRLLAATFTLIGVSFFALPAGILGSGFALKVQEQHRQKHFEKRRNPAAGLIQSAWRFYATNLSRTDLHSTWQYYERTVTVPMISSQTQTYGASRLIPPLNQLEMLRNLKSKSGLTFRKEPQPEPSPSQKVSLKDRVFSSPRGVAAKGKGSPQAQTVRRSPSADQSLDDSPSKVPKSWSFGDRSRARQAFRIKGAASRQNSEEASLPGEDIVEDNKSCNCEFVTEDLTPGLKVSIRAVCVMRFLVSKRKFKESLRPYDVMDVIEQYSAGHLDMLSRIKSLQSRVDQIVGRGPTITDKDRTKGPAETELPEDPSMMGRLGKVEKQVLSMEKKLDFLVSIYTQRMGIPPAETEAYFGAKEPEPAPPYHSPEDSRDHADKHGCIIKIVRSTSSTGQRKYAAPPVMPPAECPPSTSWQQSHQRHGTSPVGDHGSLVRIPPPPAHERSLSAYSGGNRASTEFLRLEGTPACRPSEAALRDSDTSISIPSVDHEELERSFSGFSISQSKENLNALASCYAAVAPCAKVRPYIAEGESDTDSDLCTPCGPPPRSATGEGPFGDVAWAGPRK

outcome, inactive:
Cc1cccc(C(=O)Nc2ccccc2C(=O)Nc2ccccc2)c1
Cc1cccc(C(=O)Nc2ccc(C(=O)Nc3ccccc3)cc2)c1
Cc1cccc(C(=O)Nc2cccc(C(=O)Nc3ccccc3)c2)c1
Cc1cccc(NC(=O)c2cccc(NC(=O)c3ccccc3)c2)c1
Cc1cccc(NC(=O)c2ccccc2NC(=O)c2ccccc2)c1
